# Rows were chosen to be rich in hits. Some 1.7% of all compounds tested hit in one or more screens of this group.
# Scp1 inh: Scp-1 (human) phosphatase inhibition; Q9GZU7; Recombinant Scp1, phosphopeptide, malachite green phosphate absorbance; inhibition, % at 20 µM; hit rate 0.88% among 340,000; AID 493091;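 active = inhibition above about 50% at 20 µM, limit read from the data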;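 also: plate controls were DMSO wells with enzyme for no effect and wells lacking enzyme for full effect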
# Target sequence (Q9GZU7 76-261 limits assumed): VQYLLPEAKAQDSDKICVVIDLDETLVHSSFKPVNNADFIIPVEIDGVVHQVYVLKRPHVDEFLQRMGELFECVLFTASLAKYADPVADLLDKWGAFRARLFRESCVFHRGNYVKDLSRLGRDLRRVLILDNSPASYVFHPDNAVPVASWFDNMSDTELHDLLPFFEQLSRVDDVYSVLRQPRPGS
#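 Incubation: 45 min enzyme reaction at room temperature / System: truncated SCP-1 phosphatase (76-261aa) / Reagent: Phospho 17-mer peptide substrate / Buffer or medium: Acidic Tris acetate buffer with magnesium and detergent / Signal: absorbance at 630 nm / Doses: one concentration, 20 µM, with 1.0% DMSO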
# DNMT1 inh: DNMT1 (human) enzyme inhibition | DNMT1 molecular beacon, Hinp1I cleavage, fluorescence | inhibition (reported as % activation of signal), % at 10 µM | hit rate 0.83% among 360,000 | P26358 | AID 588458; in the data active = inhibition above about 50%
# CASP6 VEID inh: inhibitors of human caspase-6; purified caspase-6, Z-VEID-R110 cleavage fluorescence; hit rate 0.53% among 350,000; inhibition, % at 12.5 µM; P55212;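 active = mean inhibition across replicates at least about 35%, with every replicate also reaching that limit, limit read from the data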;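 also: 0% = median of neutral control wells and 100% = no fluorescence left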
# STEP block: STEP (human) phosphatase inhibition; P54829; recombinant STEP, OMFP fluorogenic substrate, fluorescence; inhibition, % at 20 µM; hit rate 0.25% among 360,000; AID 588621;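 active = inhibition at 20 µM, scaled per plate between control wells, above about 37%, limit read from the data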;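 also: 0% = DMSO with enzyme and substrate and 100% = substrate only without enzyme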
#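 System: isolated STEP enzyme; schedule: 20 min enzyme reaction at room temperature, protected from light; medium: Bis-Tris buffer pH 6.0, 2.5 mM DTT, 0.005% Tween 20; signal: fluorescence, 480/540 nm; dosing: single compound dose of 20 µM, 1% DMSO final; also added: OMFP substrate, 25 µM final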
# SUMO1 PPI mod: modulators of human SUMO1-mediated protein-protein interactions; P63165; hit rate 0.33% among 360,000; inhibition, % at 20 µM; SUMO1 binding to a labelled peptide, TR-FRET, 1 h; in the data active = inhibition above about 37%
# Target sequence (P63165 whole entry, looked up): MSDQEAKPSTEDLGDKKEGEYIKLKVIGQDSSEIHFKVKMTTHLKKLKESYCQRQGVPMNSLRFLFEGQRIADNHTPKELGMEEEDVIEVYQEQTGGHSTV
# LMPTP block: blocks human LMPTP phosphatase; P24666; recombinant LMPTP-A, OMFP fluorogenic substrate, fluorescence intensity; inhibition, % at 20 µM; hit rate 0.22% among 360,000;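 active = compounds that cut the enzyme signal by at least half of the control window in the single-dose screen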;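 also: plate controls were DMSO wells with enzyme plus substrate for no effect and substrate without enzyme for full effect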
# Target sequence (P24666 whole entry, looked up): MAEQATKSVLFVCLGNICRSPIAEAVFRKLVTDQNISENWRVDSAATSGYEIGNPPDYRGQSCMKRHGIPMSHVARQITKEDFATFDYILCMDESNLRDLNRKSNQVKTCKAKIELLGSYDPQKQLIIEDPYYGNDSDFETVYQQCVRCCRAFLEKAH
#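 Test system – LMPTP-A enzyme · Amount – LMPTP-A at 0.625 nM final in the reaction · Buffer or medium – Bis-Tris pH 6.0, DTT, detergent · Reagent – OMFP 400 µM · Doses – single 20 µM dose · Schedule – reaction 50 min, room temperature, dark · Detection – fluorescence intensity of OMFP turnover product · Evaluation – percent inhibition versus substrate-only and uninhibited controls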
# Scp1 confirm: confirmation of human Scp-1 phosphatase inhibitors; shares compounds with Scp1 inh; recombinant SCP-1 catalytic domain, phosphate release, malachite green absorbance; inhibition, % at 20 µM; hit rate 61% among 2,500;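 also: plate controls were DMSO with enzyme for no effect and buffer wells lacking enzyme for full effect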
# Scp-1 MG ctr: colorimetric interference in Scp-1 counter-screen; Colorimetric interference counterscreen, malachite green absorbance 630 nm; apparent inhibition (interference), % at 20 µM; shares compounds with Scp1 inh; 2,500 tested, under 10 active;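 also: compounds added after enzyme reaction finished so only phosphate colour detection is probed; plate controls were DMSO wells with completed Scp-1 reaction for no effect and substrate wells lacking enzyme for full effect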
# Scp-1 Tm shift: Scp-1 (human) binding by thermal shift | thermal shift relative to vanadate control, % at 40 µM | shares compounds with Scp1 inh | hit rate 25% among 1,500 | Recombinant SCP1, Sypro Orange thermal shift Tm;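 active = substances whose mean melting-temperature shift, as a percentage of the reference inhibitor's shift, reaches about 5.3%, limit read from the data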;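 also: 0% = Tm of DMSO wells and 100% = Tm with sodium orthovanadate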
# * hit, by the source's call; . = no result given.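 The calls were made as follows, unless noted: active = inhibition of at least 30% at 20 µM; inactive = the rest.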
SMILES,Scp1 inh,DNMT1 inh,CASP6 VEID inh,STEP block,SUMO1 PPI mod,LMPTP block,Scp1 confirm,Scp-1 MG ctr,others
COc1ccc(N2C(=O)NC(=O)/C(=C\c3ccc([N+](=O)[O-])s3)C2=O)cc1,3.1,15.6,52.3*,6.4,21.3,5.9,.,.,
CCOC(=O)[C@]12Cc3cc(OC)ccc3[C@H]1N(Cc1ccccc1)C(=O)c1ccccc12,-11.2,4.8,-5.1,1.5,4.2,2.4,.,.,
C[N+](C)(C)c1ccccc1,51.7*,-1.0,-1.0,-3.2,-0.2,-0.9,17.1,-10.6,
C[C@@]12N[C@@H](Cc3ccccc31)c1ccccc12,-11.7,0.4,-1.0,-3.9,0.2,-1.8,.,.,
NCCc1cc(O)c(O)cc1O,-8.8,118.2*,.,-1.8,46.9*,78.7*,.,.,
Cc1cc(/C=C2/C(=O)NC(=O)N(Cc3ccco3)C2=O)c(C)n1-c1ccccc1,7.0,55.4*,.,0.8,15.5,3.3,.,.,
O=C1NC(=O)N(Cc2ccco2)C(=O)/C1=C/c1ccc(-c2cccc([N+](=O)[O-])c2)o1,82.1*,97.7*,.,38.7,37.6*,42.4,.,.,
CCOC(=O)C1(c2ccccc2)Oc2ccccc2C(c2ccc(OC)cc2)=C1C(=O)OC (stereo unspecified),97.1*,9.3,-1.0,-0.5,1.7,1.9,1.4,-18.1,
O=C(O)CCn1cc(C=C2C(=O)NC(=S)NC2=O)c(-c2cc3ccccc3oc2=O)n1,86.6*,53.3*,14.9,2.4,10.1,-0.4,69.4*,-9.0,Scp-1 Tm shift=-8.9
COc1ccc2c3c1OC1C(O)C=CC4C(C2)[N+](C)(C)CCC341 (stereo unspecified),89.3*,-0.8,-2.4,-2.4,-1.2,-1.1,78.0*,-13.4,Scp-1 Tm shift=-19.7
c1cc2c(cc1-c1ccc3c(c1)OCO3)CNCc1cnnn1-2,.,6.7,-0.7,-0.3,-2.7,-0.4,.,.,
CCOc1ccc(N2C(=O)NC(=O)/C(=C\c3cc(OC)c(OC)cc3[N+](=O)[O-])C2=O)cc1,1.2,-2.1,.,-2.4,-7.1,0.4,.,.,
COc1cccc(N2C(=O)NC(=O)/C(=C/c3ccc([N+](=O)[O-])s3)C2=O)c1,12.0,33.4,47.4*,3.1,47.1*,8.2,.,.,
O=Cc1c(C(=O)O)n(Cc2ccc(F)cc2Cl)c2ccccc12,-6.5,0.4,-0.8,-2.6,4.0,-0.9,.,.,
C=CCN1C(=O)NC(=O)/C(=C\c2ccc(-c3ccccc3[N+](=O)[O-])o2)C1=O,12.3,4.1,10.9,3.0,-9.8,-0.2,.,.,
COc1ccc(/C=C/C=C2C(=O)NC(=S)NC2=O)cc1,50.1*,10.1,15.5,1.6,15.5,0.1,14.3,-8.5,
O=C(O)CCn1cc(C=C2C(=O)NC(=S)NC2=O)c(-c2ccccc2)n1,20.7,2.9,.,4.9,7.2,-2.6,.,.,
CC(C)Cc1[nH]c(=O)c(C#N)c2c1CCC2,87.4*,-0.7,1.1,0.1,0.1,0.5,-7.4,-9.8,
Cc1ccccc1C1=NCC(=O)N(CC(=O)NCc2ccco2)c2sc3c(c21)CCCC3,-2.5,-3.5,.,0.3,-4.2,-0.5,.,.,
COc1ccc(N2C(=O)NC(=O)/C(=C/c3ccc([N+](=O)[O-])s3)C2=O)cc1,20.5,29.1,30.4,4.6,38.3*,14.2,.,.,
COc1ccccc1N1C(=O)NC(=O)/C(=C/c2ccc([N+](=O)[O-])s2)C1=O,0.3,.,28.2,.,.,.,.,.,
CN1CC[C@]23c4c5ccc(O)c4OC2[C@H](O)C=CC3[C@H]1C5 (stereo partly specified),1.5,2.5,7.7,0.4,-2.3,-1.2,.,.,
O=C(CCN1C(=O)COc2ccccc21)N1CCC2(CC1)OCCO2,-4.0,3.1,.,1.4,3.2,0.2,.,.,
